According to ChEMBL document CHEMBL3526002, “Tissue distribution and identification of radioactivity components at elimination phase after oral administration of [¹⁴C]CS-1036, an α-amylase inhibitor, to rats” (Drug Metab Dispos, 2013):
Each block holds one molecule with its values, some of them ahead of it.

Legend:
[1] = test system: Rattus norvegicus; assay: Half life in po dosed rat dosed and assessed as 1,4-dideoxy-1,4-imino-D-arabinitol level (M1); type: ADME, organism-based; design: dosed compound name M1; details: in vivo
[2] = test system: Plasma; assay: Drug metabolism in albino F344/DuCrlCrlj rat plasma protein treated with at 10 mg/kg, po of [14C]CS-1036 administered for 5 days by liquid scintillation counting; type: ADME, organism-based; design: dose 10 mg/kg, dosed compound name [14C]CS-1036, route oral; details: in vivo, 120 h
Summary of the method: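 Male F344/DuCrlCrlj rats (n = 3) received oral [14C]CS-1036 at 10 mg/kg/day for 5 days at 24-h intervals, with food freely available. Plasma was taken from the abdominal aorta 24 h after the fifth dose and pooled. It was precipitated with acetonitrile, and the pellets were washed with 0.4 M TCA, 80% methanol and 30% ether/ethanol until washes were below twice background. Pellets were HCl-hydrolysed, and recovered radioactivity was counted by LSC.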

[3] = test system: Plasma; assay: Drug level in albino F344/DuCrlCrlj rat plasma treated with [14C]CS-1036 at 10 mg/kg, po after 8 to 72 hrs by liquid scintillation counting; type: ADME, organism-based; design: dose 10 mg/kg, dosed compound name [14C]CS-1036, route oral; details: in vivo
[4] = Drug excretion in po dosed rat urine dosed as [14C]CS-1036 assessed as 1,4-dideoxy-1,4-imino-D-arabinitol (M1) level up to 24 hrs; type: ADME, organism-based; design: dosed compound name [14C]CS-1036; details: in vivo
[5] = test system: Intestine; assay: Drug metabolism in po dosed rat in intestinal flora treated with [14C]CS-1036 by liquid scintillation counting; type: ADME, organism-based; design: dosed compound name [14C]CS-1036; details: in vivo
[6] = Systemic absorption of acarbose estimated from drug excretion in human urine; type: ADME; design: dosed compound name acarbose
[7] = test system: Plasma; assay: Drug uptake in albino F344/DuCrlCrlj rat assessed as radioactivity in aspartic acid in plasma protein at 10 mg/kg, po administered for 5 days by accelerator mass spectrometry analysis; type: ADME, organism-based; design: dose 10 mg/kg, dosed compound name [14C]CS-1036, route oral; details: in vivo, 120 h
Summary of the method: (§1)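 Rats were dosed orally with [14C]CS-1036 at 10 mg/kg/day for 5 days. Pooled plasma protein was washed and HCl-hydrolysed, then PTC-derivatized. It was separated by HPLC (40°C, gradient, UV 254 nm) and fractionated every 6 s over 0–15 min. Fraction 14C was measured by AMS after subtracting matching control-plasma fractions. Peaks were assigned by retention time against amino acid standards, and each fraction was expressed as % of injected radioactivity.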

[8] = test system: Plasma; assay: Drug uptake in albino F344/DuCrlCrlj rat assessed as radioactivity in glutamic acid in plasma protein at 10 mg/kg, po administered for 5 days by accelerator mass spectrometry analysis; type: ADME, organism-based; design: dose 10 mg/kg, dosed compound name [14C]CS-1036, route oral; details: in vivo, 120 h; summary of the method: as §1
[9] = Drug uptake in albino F344/DuCrlCrlj rat assessed as radioactivity in oleic acid in adipose tissue homogenates at 10 mg/kg, po administered for 4 days by LC-MS/MS spectra analysis; details: in vivo, 96 h
[10] = Drug uptake in albino F344/DuCrlCrlj rat assessed as radioactivity in palmitic acid in adipose tissue homogenates at 10 mg/kg, po administered for 4 days by LC-MS/MS spectra analysis; details: in vivo, 96 h

Structure (SMILES): N[C@@H](CC(=O)O)C(=O)O [ASPARTIC ACID]
Compound recovery [7]: 18.5%

Structure (SMILES): CCCCCCCC/C=C\CCCCCCCC(=O)O [OLEIC ACID]
Compound recovery [9]: Active

Structure (SMILES): CCCCCCCCCCCCCCCC(=O)O [PALMITIC ACID]
Compound recovery [10]: Active

More lines, now with the values ahead:

t1/2 [1]: 48 min
Drug metabolism [2]: metabolite_detected
Drug metabolism [3]: metabolite_detected
Compound recovery [4]: 5.3%
Drug metabolism [5]: metabolite_detected
Structure (SMILES): OC[C@H]1NC[C@@H](O)[C@@H]1O

Fa [6]: 1.7%
Structure (SMILES): C[C@H]1O[C@H](O[C@H]2[C@H](O)[C@@H](O)[C@@H](O[C@H]3[C@H](O)[C@@H](O)C(O)O[C@@H]3CO)O[C@@H]2CO)[C@H](O)[C@@H](O)[C@@H]1N[C@H]1C=C(CO)[C@@H](O)[C@H](O)[C@H]1O (stereo not given in full) [ACARBOSE]

Compound recovery [8]: 36.5%
Structure (SMILES): N[C@@H](CCC(=O)O)C(=O)O [GLUTAMIC ACID]
